Measured values published in ChEMBL document CHEMBL1143581, “Cationic chalcone antibiotics. Design, synthesis, and mechanism of action” (2005).
In brackets after ≈: the same amount, converted by molar mass. Activity calls are given as the source filed them. The calls are words filed in the database; no cut-off is given here.

Tests used:
Enterococcus faecium [1] = test: Minimum inhibitory concentration against Enterococcus faecium […]; NA=not active; assay type: functional, organism-based
In short: (§1)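 Broth microdilution per NCCLS in Mueller-Hinton medium, run in triplicate, with an added uninoculated compound dilution series in case of precipitation. MIC read as the lowest concentration preventing visible growth; reported values are the mean of three experiments.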

Enterococcus faecium [2] = test: Minimum inhibitory concentration against Enterococcus faecium 17501 (vancomycin-resistant clinical isolate); NA=not active; assay type: functional, organism-based
Staphylococcus aureus [3] = test: Minimum inhibitory concentration against Staphylococcus aureus ATCC 33591 (resistant to methicillin); NA=not active; assay type: functional, organism-based
Enterococcus faecium [4] = test: Minimum inhibitory concentration against Enterococcus faecium […]; assay type: functional
Staphylococcus aureus [5] = test: Effect on bacterial membrane integrity was determined by using SYTO9 green fluorescent […]; assay type: functional, Bacteria
In short: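 Incubated 15 min at 37 °C with agitation, then resuspended to OD600 ~0.4 and stained with BacLight (SYTO-9/propidium iodide) 15 min dark. Excitation 485 nm, emission 530/630 nm; green/red ratio normalized to untreated control.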

Escherichia coli [6] = test: Minimum inhibitory concentration against Escherichia coli ATCC 25922; assay type: functional; in short: as §1
Enterococcus faecium [7] = test: Minimum inhibitory concentration against Enterococcus faecium 17501 (vancomycin-resistant clinical isolate); assay type: functional
Staphylococcus aureus [8] = test: Minimum inhibitory concentration against Staphylococcus aureus ATCC 33591 (resistant to methicillin); assay type: functional
[9] = Percent lysis of human erythrocytes after exposed to test compound was measured as hemolysis; assay type: functional
Escherichia coli [10] = test: (§2) Minimum inhibitory concentration against Escherichia coli ATCC 25922; NA=not active; assay type: functional, organism-based
Escherichia coli [11] = test: as §2; assay type: functional, organism-based; in short: as §1; remark: listed apart in the source

SMILES	MIC (Enterococcus faecium [4])	MIC (Enterococcus faecium [7])	MIC (Staphylococcus aureus [8])	other results
COc1ccc(C(=O)/C=C/c2cc(-c3cccc(CO)c3)ccc2N2CCN(C)CC2)c(F)c1	–	–	–	MIC (Enterococcus faecium [1]): inactive; MIC (Enterococcus faecium [2]): inactive; MIC (Staphylococcus aureus [3]): inactive
Cc1cc(C)cc(-c2ccc(N3CCNCC3)c(/C=C/C(=O)c3cccc(NCCN(C)C)c3)c2)c1	5 µM (≈ 2.41 µg/mL)	5 µM (≈ 2.41 µg/mL)	2 µM (≈ 0.965 µg/mL)	Membrane integrity (Staphylococcus aureus [5]): 3%; MIC (Escherichia coli [6]): 5 µM (≈ 2.41 µg/mL); Hemolysis [9]: 0%
Cc1cc(C)cc(-c2ccc(OCCN(C)C)c(/C=C/C(=O)c3cccc(OCCN(C)C)c3)c2)c1	10 µM (≈ 4.87 µg/mL)	10 µM (≈ 4.87 µg/mL)	5 µM (≈ 2.43 µg/mL)	MIC (Escherichia coli [6]): 20 µM (≈ 9.73 µg/mL)
CCCCN(CCCC)c1ccc(/C=C/C(=O)c2ccc(NCCN(C)C)cc2)cc1	10 µM (≈ 4.22 µg/mL)	10 µM (≈ 4.22 µg/mL)	10 µM (≈ 4.22 µg/mL)	–
Cc1cc(C)cc(-c2ccc(OCCN(C)C)c(/C=C/C(=O)c3ccccc3CN(C)C)c2)c1	5 µM (≈ 2.28 µg/mL)	10 µM (≈ 4.57 µg/mL)	10 µM (≈ 4.57 µg/mL)	MIC (Escherichia coli [6]): 75 µM (≈ 34.2 µg/mL)
O=C(O)c1cn(C2CC2)c2cc(N3CCNCC3)c(F)cc2c1=O [CIPROFLOXACIN]	–	–	2 µM (≈ 0.663 µg/mL)	Membrane integrity (Staphylococcus aureus [5]): 102%; Hemolysis [9]: 0%
Cc1cc(C)cc(-c2ccc(OCCN(C)C)c(/C=C/C(=O)c3ccc(N)cc3)c2)c1	20 µM (≈ 8.29 µg/mL)	10 µM (≈ 4.15 µg/mL)	10 µM (≈ 4.15 µg/mL)	MIC (Escherichia coli [10]): inactive
COc1ccc(C(=O)/C=C/c2cc(-c3cc(C)cc(C)c3)ccc2OCCN(C)C)c(CN(C)C)c1	5 µM (≈ 2.43 µg/mL)	5 µM (≈ 2.43 µg/mL)	5 µM (≈ 2.43 µg/mL)	Membrane integrity (Staphylococcus aureus [5]): 2%; MIC (Escherichia coli [6]): 75 µM (≈ 36.5 µg/mL); Hemolysis [9]: <1%
CN(C)Cc1ccc(C(=O)/C=C/c2ccc(Cl)cc2Cl)cc1	75 µM (≈ 25.1 µg/mL)	40 µM (≈ 13.4 µg/mL)	40 µM (≈ 13.4 µg/mL)	–
CN(C)CCNc1ccc(C(=O)/C=C/c2ccc(Cl)cc2)cc1	75 µM (≈ 24.7 µg/mL)	75 µM (≈ 24.7 µg/mL)	75 µM (≈ 24.7 µg/mL)	–
CN(C)CCNc1cccc(C(=O)/C=C/c2cc(N3CCN(C)CC3)ccc2-c2ccccc2)c1	75 µM (≈ 35.1 µg/mL)	75 µM (≈ 35.1 µg/mL)	75 µM (≈ 35.1 µg/mL)	MIC (Escherichia coli [10]): inactive
CN(C)CCNc1cccc(C(=O)/C=C/c2ccc(Cl)cc2Cl)c1	40 µM (≈ 14.5 µg/mL)	40 µM (≈ 14.5 µg/mL)	40 µM (≈ 14.5 µg/mL)	–
CN(C)CCNc1ccccc1C(=O)/C=C/c1ccc(Cl)cc1Cl	75 µM (≈ 27.2 µg/mL)	40 µM (≈ 14.5 µg/mL)	40 µM (≈ 14.5 µg/mL)	–
Cc1cc(C)cc(-c2ccc(OCCN(C)C)c(/C=C/C(=O)c3cccc(N)c3)c2)c1	10 µM (≈ 4.15 µg/mL)	10 µM (≈ 4.15 µg/mL)	10 µM (≈ 4.15 µg/mL)	MIC (Escherichia coli [10]): inactive
C[N+](C)(C)CCOc1ccc(C(=O)/C=C/c2ccc(Cl)cc2Cl)cc1	–	–	40 µM	–
CN(C)CCNc1ccc(C(=O)/C=C/c2cccc(Oc3ccccc3)c2)cc1	5 µM (≈ 1.93 µg/mL)	20 µM (≈ 7.73 µg/mL)	20 µM (≈ 7.73 µg/mL)	–
CN(C)CCOc1ccc(C(=O)/C=C/c2ccc(Cl)cc2Cl)cc1	40 µM (≈ 14.6 µg/mL)	40 µM (≈ 14.6 µg/mL)	40 µM (≈ 14.6 µg/mL)	Membrane integrity (Staphylococcus aureus [5]): 0%; Hemolysis [9]: 100%
COc1ccc(C(=O)/C=C/c2cc(-c3ccccc3)ccc2OCCN(C)C)c(F)c1	10 µM (≈ 4.19 µg/mL)	10 µM (≈ 4.19 µg/mL)	5 µM (≈ 2.1 µg/mL)	–
CN(C)CCNc1cccc(C(=O)/C=C/c2ccc(N3CCN(C)CC3)c(-c3ccccc3)c2)c1	150 µM (≈ 70.3 µg/mL)	75 µM (≈ 35.1 µg/mL)	75 µM (≈ 35.1 µg/mL)	MIC (Escherichia coli [10]): inactive
Cc1cc(C)cc(-c2ccc(N3CCN(C)CC3)c(/C=C/C(=O)c3cccc(NCCN(C)C)c3)c2)c1	5 µM (≈ 2.48 µg/mL)	5 µM (≈ 2.48 µg/mL)	5 µM (≈ 2.48 µg/mL)	MIC (Escherichia coli [6]): 10 µM (≈ 4.97 µg/mL)
COc1ccc(C(=O)/C=C/c2cc(-c3cc(C)cc(C)c3)ccc2OCCN(C)C)cc1CN(C)C	20 µM (≈ 9.73 µg/mL)	20 µM (≈ 9.73 µg/mL)	20 µM (≈ 9.73 µg/mL)	MIC (Escherichia coli [6]): 40 µM (≈ 19.5 µg/mL)
CN(C)CCNc1ccc(C(=O)/C=C/c2ccccc2)cc1	–	–	300 µM (≈ 88.3 µg/mL)	MIC (Enterococcus faecium [1]): inactive; MIC (Enterococcus faecium [2]): inactive
Cc1cc(C)cc(-c2ccc(OCCN(C)C)c(/C=C/C(=O)c3ccccc3N)c2)c1	10 µM (≈ 4.15 µg/mL)	5 µM (≈ 2.07 µg/mL)	5 µM (≈ 2.07 µg/mL)	MIC (Escherichia coli [11]): inactive
COc1ccc(C(=O)/C=C/c2cc(-c3ccccc3C(F)(F)F)ccc2N2CCN(C)CC2)c(F)c1	20 µM (≈ 9.97 µg/mL)	10 µM (≈ 4.99 µg/mL)	5 µM (≈ 2.49 µg/mL)	–
COc1ccc(C(=O)/C=C/c2cc(C)ccc2OCCN(C)C)c(F)c1	150 µM (≈ 53.6 µg/mL)	150 µM (≈ 53.6 µg/mL)	75 µM (≈ 26.8 µg/mL)	–
CN(C)CCNc1ccc(C(=O)/C=C/c2ccc(Oc3ccccc3)cc2)cc1	5 µM (≈ 1.93 µg/mL)	20 µM (≈ 7.73 µg/mL)	20 µM (≈ 7.73 µg/mL)	–
COc1ccc(C(=O)/C=C/c2cc(-c3cc(C)cc(C)c3)ccc2OCC[N+](C)(C)C)c(C[N+](C)(C)C)c1	–	–	10 µM	–
